Measured values of several laboratories.
Compare with care: the assays were run in different laboratories.
Target: Serine/threonine-protein kinase D2 (PRKD2, Homo sapiens, UniProt Q9BZL6)
One construct used (Q9BZL6 1-878): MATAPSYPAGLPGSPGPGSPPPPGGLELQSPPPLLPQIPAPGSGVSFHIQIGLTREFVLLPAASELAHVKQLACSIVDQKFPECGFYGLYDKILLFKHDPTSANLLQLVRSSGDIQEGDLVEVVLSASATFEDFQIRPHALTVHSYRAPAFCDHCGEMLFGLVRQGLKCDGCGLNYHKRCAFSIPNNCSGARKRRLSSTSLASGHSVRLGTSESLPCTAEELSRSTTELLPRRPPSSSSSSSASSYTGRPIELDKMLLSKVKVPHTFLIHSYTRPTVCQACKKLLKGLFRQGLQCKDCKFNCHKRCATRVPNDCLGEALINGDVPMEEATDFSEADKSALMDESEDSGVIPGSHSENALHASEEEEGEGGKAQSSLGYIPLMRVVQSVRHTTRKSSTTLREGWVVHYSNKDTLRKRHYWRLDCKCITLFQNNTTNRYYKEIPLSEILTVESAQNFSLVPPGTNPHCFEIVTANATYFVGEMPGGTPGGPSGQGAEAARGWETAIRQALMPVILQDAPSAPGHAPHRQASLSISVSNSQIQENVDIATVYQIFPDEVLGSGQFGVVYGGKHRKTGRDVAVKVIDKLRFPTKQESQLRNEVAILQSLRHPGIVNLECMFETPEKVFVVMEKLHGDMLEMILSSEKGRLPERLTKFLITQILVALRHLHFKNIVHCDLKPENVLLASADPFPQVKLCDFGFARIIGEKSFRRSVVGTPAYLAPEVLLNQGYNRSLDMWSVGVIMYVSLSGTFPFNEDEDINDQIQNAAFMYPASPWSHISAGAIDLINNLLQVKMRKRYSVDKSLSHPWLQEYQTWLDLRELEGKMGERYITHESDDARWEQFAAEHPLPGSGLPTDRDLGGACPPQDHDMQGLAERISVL

For `O=C(NCCCN1CCOCC1)c1ccc(Nc2ncc(Cl)c(-c3ccc(Cl)s3)n2)cc1`, the remaining binding was 3.9% (binding; competition with immobilised ligand; 1 µM).
`CC(=O)N1CCC(c2ccc(C(=O)NC(=N)N)cc2C(F)(F)F)CC1` has a remaining binding of 100% (cell-free assay; competition with immobilised ligand; 1 µM).
For `Cc1cnn2ncc(-c3ccnc(N(C)C)n3)c2c1`, the remaining binding was 100% (binding; 1 µM).
`O=C(NC[C@@H]1[C@H]2CN(C(=O)OCc3cc(C(F)(F)F)cc(C(F)(F)F)c3)C[C@@H]12)c1ccc2[nH]nnc2c1` gave a remaining binding of 85% (cell-free assay; competition with immobilised ligand; 1 µM).
For `FC(F)(F)Oc1cccc(-c2cnc3ccc(-c4ccncc4)nn23)c1`, the remaining binding was 99% (cell-free assay; competition with immobilised ligand; 5 µM).
With `O=C(NCCCC1CCCCC1)c1ccc(CNC(=O)c2cnn(-c3ccccc3)c2C(F)(F)F)cc1` the remaining binding was 100% (cell-free assay; competition with immobilised ligand; 0.1 µM).
`C[C@H]1CCN(c2nccc(-c3cnn4ncccc34)n2)C1` has a remaining binding of 82% (binding; 1 µM).
With `COc1ncc2cc3ccccc3nc2c1C#N` the remaining binding was 93% (cell-free assay; competition with immobilised ligand; 5 µM).
`c1cnn2ncc(-c3ccnc(N4CCC45COC5)n3)c2c1` gave a remaining binding of 89% (binding; 1 µM).
`O=C(NCCCN1CCOCC1)c1ccc(Nc2nccc(-c3cc4ccccc4s3)n2)cc1` has a remaining binding of 36% (binding; competition with immobilised ligand; 1 µM).
With `O=C(Nc1c[nH]nc1C(=O)NC1CCNCC1)c1cc(F)cc(F)c1` the remaining binding was 100% (binding; competition with immobilised ligand; 1 µM).
`F[C@@H]1CCN(c2nccc(-c3cnn4ncccc34)n2)C1` gave a remaining binding of 100% (binding; 1 µM).
`CCCCN(CCCC)C(=O)CN1C[C@@H](c2cc(OC)c3c(c2)OCO3)[C@H](C(=O)O)[C@H]1CC(C)(C)CCC` gave a remaining binding of 90.6% (cell-free assay; competition with immobilised ligand; 1 µM).
`O=C(c1ccc(Nc2ncc(Cl)c(-c3cc4ccccc4s3)n2)cc1)N1CCC(N2CCCC2)CC1` has a remaining binding of 21% (binding; competition with immobilised ligand; 1 µM).
For `C[C@@H](c1ccc(-n2cnc3c(N)ncnc32)cc1)N1CCc2nn(C)c(Cc3ccccc3)c2C1=O`, the remaining binding was 99% (binding; competition with immobilised ligand; 0.1 µM).
`CNCc1ccccc1-c1csc([C@H](C)Nc2nc(C)nc3cc(OC)c(OC)cc23)c1` has a remaining binding of 99% (cell-free assay; competition with immobilised ligand; 1 µM).
`Nc1ncc2c(n1)-c1c([nH]c3ccc(C#CC4CC4)cc13)CCCC2` gave a remaining binding of 87% (binding; competition with immobilised ligand; 1 µM).
`N#Cc1ccc(Nc2ccc3[nH]c(=O)[nH]c3c2)c(Cl)c1` has a remaining binding of 100% (cell-free assay; competition with immobilised ligand; 1 µM).
The remaining binding of `COc1ccnn2ncc(-c3ccnc(N(C)C)n3)c12` is reported as 92% (binding; 1 µM).
`CC1=C(C#N)[C@@H](c2ccc3[nH]nc(C)c3c2)C(C#N)=C(c2ccc(Cl)cc2)N1` has a remaining binding of 100% (cell-free assay; competition with immobilised ligand; 1 µM).
`N[C@@H]1CCN(c2nccc(-c3cnn4ncccc34)n2)C1` gave a remaining binding of 94% (binding; 1 µM).
With `COc1cnc(Nc2cccc(S(N)(=O)=O)c2)nc1N1CCN(c2ccccc2)C(=O)C1` the remaining binding was 100% (binding; competition with immobilised ligand; 1 µM).
